From ChEMBL document CHEMBL2069248, “Synthesis and biological evaluation of a fluorescent analog of phenytoin as a potential inhibitor of neuropathic pain and imaging agent” (Bioorg Med Chem, 2012)
Active and inactive are the calls of the source.

Legend:
[1] = species: Rattus norvegicus; experiment: Displacement of [3H]BTX-B from VGSC site 2 in rat forebrain membranes at 40 uM incubated at 37 degC for 60 mins; format: cell membranes; conditions: Brain, Membrane
[2] = biological target: Sodium channel protein type 2 subunit alpha (Homo sapiens) (UniProt Q99250); experiment: Inhibition of human NaV1.2 expressed in HEK293 cells at 10 uM using sodium currents elicited through depolarizing step from holding potential of -100 mV to +10 mV for 25 ms at 15 s intervals by whole cell patch clamp method; format: cell-based
Method in brief: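 HEK293 cells stably expressing hNav1.2 were studied by whole-cell patch clamp at 20–22 °C with at least 75% series resistance compensation. Compound came from a 100 mM DMSO stock diluted in perfusion solution (final DMSO at most 0.1%). It was applied after a 3 min control period until current reached steady state. Result expressed as mean percent block ± SEM.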

[3] = tested on: Rattus norvegicus; experiment: Antinociceptive effect in Sprague-Dawley rat model of sciatic nerve constriction-induced neuropathic pain model assessed as reduction in threshold to von Frey filaments applied to affected hind paw at 100 mg/kg, sc measured 2 hrs post dose; format: functional, organism-based; design: dose 100 mg/kg
Method in brief: (§1)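 Adult female Sprague-Dawley rats (150 g at start) with unilateral sciatic nerve ligation; only animals with significant allodynia were used. Drug dissolved in DMSO and diluted in PEG400 to a 200 mg/ml stock, then diluted in PEG400/PBS and given subcutaneously. Von Frey withdrawal threshold measured by the up-and-down method 2 h post-dose. n = 5 per group, vehicle controls; one-way ANOVA with Tukey post hoc tests.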

[4] = tested on: Rattus norvegicus; experiment: Anticonvulsant effect in Sprague-Dawley rat epileptic model assessed as increase in seizure thresholds at 50 mg/kg, po dosed before seizure induction by subcutaneous metrazol seizure threshold test; format: functional, organism-based; design: dose 50 mg/kg
Method in brief: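 Rats pretreated orally with 50 mg/kg of test compound, then seizures induced by subcutaneous Metrazol (scMET) injection; testing done through the NINDS anticonvulsant screening program.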

[5] = Drug localization in Sprague-Dawley rat dorsal root ganglions at 100 uM using dansylated compound by two photon confocal microscopy; format: ADME, tissue-based, Dorsal root ganglion
[6] = tested on: Rattus norvegicus; experiment: Anticonvulsant effect in Sprague-Dawley rat epileptic model assessed as increase in seizure thresholds at 50 mg/kg, po dosed before seizure induction by maximal electroshock test; format: functional, organism-based; design: dose 50 mg/kg
[7] = tested on: Rattus norvegicus; experiment: Antinociceptive effect in Sprague-Dawley rat model of sciatic nerve constriction-induced neuropathic pain model assessed as reduction in threshold to von Frey filaments applied to affected hind paw at 50 mg/kg, sc measured 2 hrs post dose; format: functional, organism-based; design: dose 50 mg/kg; method in brief: as §1
[8] = tested on: Rattus norvegicus; experiment: Antinociceptive effect in Sprague-Dawley rat model of sciatic nerve constriction-induced neuropathic pain model assessed as […] to von Frey filaments applied to affected hind paw at 30 mg/kg, sc measured 2 hrs post dose; format: functional, organism-based; design: dose 30 mg/kg

Sodium channel protein type 2 subunit alpha (Homo sapiens), sequence (Q99250 whole entry, looked up, the tested form may be a part): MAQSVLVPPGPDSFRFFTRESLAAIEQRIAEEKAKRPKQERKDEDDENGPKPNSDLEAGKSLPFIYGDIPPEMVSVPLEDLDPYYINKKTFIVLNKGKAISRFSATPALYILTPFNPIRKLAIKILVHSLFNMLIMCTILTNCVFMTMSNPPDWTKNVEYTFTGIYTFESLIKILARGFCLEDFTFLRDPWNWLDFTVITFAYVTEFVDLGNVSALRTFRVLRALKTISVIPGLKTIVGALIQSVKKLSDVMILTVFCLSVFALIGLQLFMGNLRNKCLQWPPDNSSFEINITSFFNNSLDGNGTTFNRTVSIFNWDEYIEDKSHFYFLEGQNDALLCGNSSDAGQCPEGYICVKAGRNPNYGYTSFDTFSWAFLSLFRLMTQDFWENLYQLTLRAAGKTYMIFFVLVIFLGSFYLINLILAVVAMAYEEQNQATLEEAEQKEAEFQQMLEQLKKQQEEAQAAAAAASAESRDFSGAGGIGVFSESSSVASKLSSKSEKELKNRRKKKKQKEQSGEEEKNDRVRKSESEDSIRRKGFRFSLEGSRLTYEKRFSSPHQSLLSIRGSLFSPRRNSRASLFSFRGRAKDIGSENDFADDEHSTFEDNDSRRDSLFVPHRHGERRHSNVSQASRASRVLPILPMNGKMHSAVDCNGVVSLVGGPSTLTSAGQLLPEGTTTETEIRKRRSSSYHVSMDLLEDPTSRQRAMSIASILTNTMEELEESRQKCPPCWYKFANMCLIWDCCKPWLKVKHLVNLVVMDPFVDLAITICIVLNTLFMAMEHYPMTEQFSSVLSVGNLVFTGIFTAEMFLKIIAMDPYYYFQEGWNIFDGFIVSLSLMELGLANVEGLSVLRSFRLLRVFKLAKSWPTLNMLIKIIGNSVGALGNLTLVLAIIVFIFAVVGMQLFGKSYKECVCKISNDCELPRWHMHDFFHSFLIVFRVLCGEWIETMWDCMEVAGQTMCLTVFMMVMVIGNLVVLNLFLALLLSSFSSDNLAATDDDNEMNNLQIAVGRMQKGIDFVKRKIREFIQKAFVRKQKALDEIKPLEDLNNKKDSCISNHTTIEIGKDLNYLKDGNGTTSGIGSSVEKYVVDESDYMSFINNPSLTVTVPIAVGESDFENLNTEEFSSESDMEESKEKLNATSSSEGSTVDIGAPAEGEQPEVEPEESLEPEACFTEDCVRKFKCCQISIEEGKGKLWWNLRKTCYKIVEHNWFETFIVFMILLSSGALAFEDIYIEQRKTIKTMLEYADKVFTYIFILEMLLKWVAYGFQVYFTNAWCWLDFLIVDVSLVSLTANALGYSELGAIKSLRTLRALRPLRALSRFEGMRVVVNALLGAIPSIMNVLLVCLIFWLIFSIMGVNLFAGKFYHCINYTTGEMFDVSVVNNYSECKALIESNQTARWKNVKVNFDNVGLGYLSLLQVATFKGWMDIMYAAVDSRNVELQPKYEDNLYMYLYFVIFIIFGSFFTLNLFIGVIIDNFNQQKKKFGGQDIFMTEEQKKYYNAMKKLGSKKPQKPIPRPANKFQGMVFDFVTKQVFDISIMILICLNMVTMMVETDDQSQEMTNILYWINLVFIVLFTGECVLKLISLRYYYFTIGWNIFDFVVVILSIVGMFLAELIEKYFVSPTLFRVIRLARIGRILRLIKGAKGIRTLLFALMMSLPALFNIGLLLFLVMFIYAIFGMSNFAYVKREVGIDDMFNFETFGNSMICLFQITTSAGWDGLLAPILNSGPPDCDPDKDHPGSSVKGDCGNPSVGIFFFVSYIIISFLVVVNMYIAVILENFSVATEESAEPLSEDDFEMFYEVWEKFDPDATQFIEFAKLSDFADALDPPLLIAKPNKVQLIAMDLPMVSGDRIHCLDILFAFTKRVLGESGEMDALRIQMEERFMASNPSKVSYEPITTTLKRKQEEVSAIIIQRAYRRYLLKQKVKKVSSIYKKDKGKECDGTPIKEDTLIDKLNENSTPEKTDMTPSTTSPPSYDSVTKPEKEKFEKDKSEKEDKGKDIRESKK

| Structure (SMILES) | inhibition [1] [%] | other results |
| --- | --- | --- |
| CCCCCCCC(O)(c1cccc(Cl)c1)c1cccc(OC)c1 (centres undefined) | 51 |  |
| C=CCCCCCC(O)(C(N)=O)c1cccc(Cl)c1 (centres undefined) | 86 |  |
| C=CCCCCCC1(c2cccc(Cl)c2)NC(=O)N(CC=C)C1=O (centres undefined) | 72 |  |
| CN(C)c1cccc2c(S(=O)(=O)NCCCCCC3(c4cccc(Cl)c4)NC(=O)NC3=O)cccc12 (centres undefined) | 86 | inhibition [2]: 59%; Activity [3]: Active; Activity [4]: inactive; Drug uptake [5]: Active; Activity [6]: inactive; Activity [7]: Active |
| O=C1NC(=O)C(CCCCCC2CC2)(c2cccc(Cl)c2)N1 (centres undefined) | 87 |  |
| CCCCCCCC(O)(c1cccc(Cl)c1)c1ccc(F)c(F)c1 (centres undefined) | 42 |  |
| CCCCCCCC1(c2cccc(Cl)c2)NC(=O)N(CC2CC2)C1=O (centres undefined) | 78 |  |
| CCCCCCCC1(c2cccc(Cl)c2)C(=O)N=C(SC)N1C (centres undefined) | 18 |  |
| C=CCCCCCC1(c2cccc(Cl)c2)NC(=O)NC1=O (centres undefined) | 79 |  |
| C=CCN1C(=O)NC(CCCCCCC)(c2cccc(Cl)c2)C1=O (centres undefined) | 83 |  |
| CCCCCCCC1(c2cccc(Cl)c2)NC(=O)N(Cc2ccccc2)C1=O (centres undefined) | 72 |  |
| C#CCN1C(=O)NC(CCCCCCC)(c2cccc(Cl)c2)C1=O (centres undefined) | 57 |  |
| O=C1NC(=O)C(c2ccccc2)(c2ccccc2)N1 [PHENYTOIN] | 28 | Activity [4]: Active; Activity [6]: Active |
| O=C1NC(=O)C(CCCCCC2CO2)(c2cccc(Cl)c2)N1 (centres undefined) | 28 |  |
| CCCCCCCC(O)(c1cccc(Cl)c1)c1cc(C(F)(F)F)cc(C(F)(F)F)c1 (centres undefined) | 8 |  |
| C#C/C(=C\CCCCCC)c1cccc(Cl)c1 | 32 |  |
| CC(C)=CCC/C(C)=C/CC(O)(C(N)=O)c1cccc(Cl)c1 (centres undefined) | 84 |  |

| Structure (SMILES) | inhibition [1] [%] | other results |
| --- | --- | --- |
| NCC1(CC(=O)O)CCCCC1 |  | Activity [8]: Active |
| CCCCCCCC(O)(c1cc(F)cc(F)c1)c1cccc(Cl)c1 (centres undefined) | 35 |  |
| O=C1NC(=O)C(CCCOCc2ccccc2)(c2cccc(Cl)c2)N1 (centres undefined) | 71 |  |
| CCCCCCCC1(c2cccc(Cl)c2)NC(=S)NC1=O (centres undefined) | 67 |  |
| CCCCCCCC(O)(C(N)=O)c1cccc(Cl)c1 (centres undefined) | 48 |  |
| CCCCCCCC(O)(c1cccc(Cl)c1)c1cc(F)cc(OC)c1 (centres undefined) | 56 |  |
| CCCCCCCC1(c2cccc(Cl)c2)OC(C)(C)OC1=O (centres undefined) | 27 |  |
| CCCCCCCC(O)(c1cccc(Cl)c1)c1ccccn1 (centres undefined) | 28 |  |
| CCCCCCCC1(c2cccc(Cl)c2)NC(=O)N(CCc2ccccc2)C1=O (centres undefined) | 17 |  |
| NC(=O)C(O)(CCCCOCc1ccccc1)c1cccc(Cl)c1 (centres undefined) | 52 |  |
| CC(C)=CCCC(C)CCC(O)(C(N)=O)c1cccc(Cl)c1 (centres undefined) | 40 |  |
| CCCCCCCC1(c2cccc(Cl)c2)NC(=O)N(Cc2cccc(F)c2)C1=O (centres undefined) | 71 |  |
| CCCCCCCC1(c2cccc(Cl)c2)NC(=O)NC1=O (centres undefined) | 70 | inhibition [2]: 31%; Activity [3]: Active; Activity [7]: Active |
| CCCCCCCC(O)(c1cccc(Cl)c1)c1ccc(C)cn1 (centres undefined) | 41 |  |
| C#CC(O)(CCCCCCC)c1cccc(Cl)c1 (centres undefined) | 78 |  |
| CCCCCCCC1(c2cccc(Cl)c2)NC(SC)=NC1=O (centres undefined) | 51 |  |
